# In the library only some 0.77% were active in any assay of this set; here they are far more common.
# bIAP inhibitor – bovine intestinal alkaline phosphatase inhibitors, primary screen, selectivity assay for TNAP inhibitor project, biochemical, bovine IAP, CDP-star luminescence. purified bovine IAP, 30 min. alkaline phosphatase, intestinal [Bos taurus]. 190,000 tested, under 10 active. AID 1019, 2008. inhibition, % at 20 µM;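 active = over 50% inhibition of intestinal alkaline phosphatase at 20 µM in the single-dose screen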
#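 test system = bovine IAP enzyme | medium = DEA buffer 100 mM, pH 9.8, with MgCl2 1.0 mM, ZnCl2 0.02 mM | detection = luminescence | dosing = single compound dose of 20 µM, 2% DMSO final | incubation = 30 min reaction at room temperature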
# mIAP activ – activators of mouse IAP, primary screen, biochemical, luminescence, uHTS; muIAP, CDP-Star luminescence, 30 min; stronger effect = higher value; 1 = vehicle-only enzyme signal, 0 = enzyme-free wells; activation factor at 10 µM; 330,000 compounds, 0.24% hits;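 active = activation factor of at least 2 at 20 µM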
#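 Assay system: mouse IAP enzyme; reagent: chemiluminescent substrate CDP-Star; dosing: test compounds delivered from DMSO solution; schedule: 30 min at room temperature; measured by: luminescence from enzymatic CDP-Star hydrolysis; controls: DMSO-only wells and no-enzyme negative control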
# bIAP activator – bovine intestinal alkaline phosphatase activators, primary screen, biochemical, bovine IAP, CDP-star luminescence | AID 1016, 2008 | 200,000 compounds, 0.17% hits | purified bovine IAP, 30 min; stronger effect = higher value; fold of DMSO-control signal, blank-subtracted | alkaline phosphatase, intestinal [Bos taurus] | activation factor at 20 µM;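 active = activation factor of 2 or more at 20 µM, a signal rise over negative controls twice the positive control's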
# mIAP inh – inhibitors of mouse IAP, primary screen, biochemical, luminescence, uHTS. intestinal alkaline phosphatase [Mus musculus]. purified mouse IAP, CDP-Star luminescence, 30 min. inhibition, % at 10 µM. 330,000 compounds, 0.2% hits;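 active = inhibition of at least 40% at 10 µM in the primary screen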;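 note: plate controls were DMSO with enzyme for no effect and no enzyme wells for full effect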
# hIAP act – human IAP activators, primary screen, biochemical, luminescence, uHTS. Intestinal-type alkaline phosphatase (Homo sapiens), P09923. purified human IAP, CDP-Star luminescence, 30 min; stronger effect = higher value; 1 = vehicle-only enzyme, 0 = enzyme-free background. activation factor at 10 µM. 330,000 compounds, 0.16% hits. AID 2524, 2010;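 active = activation factor of the enzyme at least 2-fold when tested at 20 µM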
# Target sequence (P09923 whole entry, looked up): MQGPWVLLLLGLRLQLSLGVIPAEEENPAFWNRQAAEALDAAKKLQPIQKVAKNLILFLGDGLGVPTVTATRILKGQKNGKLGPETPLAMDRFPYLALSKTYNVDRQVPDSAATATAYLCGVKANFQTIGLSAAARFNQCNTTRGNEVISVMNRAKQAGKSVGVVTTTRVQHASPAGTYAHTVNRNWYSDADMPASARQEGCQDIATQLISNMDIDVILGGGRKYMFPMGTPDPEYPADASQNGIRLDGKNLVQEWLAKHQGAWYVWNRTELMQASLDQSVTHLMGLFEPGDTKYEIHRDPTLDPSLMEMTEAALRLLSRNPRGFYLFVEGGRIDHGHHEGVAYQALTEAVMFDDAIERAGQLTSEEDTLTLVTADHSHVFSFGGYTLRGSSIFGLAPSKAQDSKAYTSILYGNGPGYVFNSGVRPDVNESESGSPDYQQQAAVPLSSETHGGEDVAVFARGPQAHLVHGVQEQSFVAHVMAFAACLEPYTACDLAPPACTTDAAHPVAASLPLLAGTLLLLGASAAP
# hIAP block – human IAP inhibitors, primary screen, biochemical, luminescence, uHTS; purified IAP, CDP-Star luminescence, 30 min; inhibition, % at 10 µM; AID 2544, 2010; Intestinal-type alkaline phosphatase (Homo sapiens), P09923; 330,000 compounds, 0.12% hits;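 active = inhibition reaching a set limit with compound at 10 µM in the primary screen, cut at about 35% in these data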;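 note: plate controls were DMSO wells with enzyme for no effect and no-enzyme buffer wells for full effect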
# hIAP act confirm – human IAP activators, confirmation, biochemical, luminescence, single concentration, uHTS hits | shares compounds with hIAP act | purified IAP, CDP-Star luminescence, 30 min; stronger effect = lower value | activation (%Activity, negative = activation), % at 8.3 µM | 880 compounds, 10% hits | AID 434926, 2010;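 active = at least twofold enzyme activation in any of six single-dose repeats, which the averaged readout prints as negative percent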
# * marks the source's active call; other numbers are inactive results; · = no result shown.
SMILES,bIAP inhibitor,mIAP activ,bIAP activator,mIAP inh,hIAP act,hIAP block,hIAP act confirm
COc1cccc(/C=N/NC(=O)c2ccc(=O)[nH]n2)c1O,·,0.89,·,11,2.4*,-144,2
CCOC(=O)C1=C(c2ccc(OC)cc2)OC(N)=C(C#N)C1c1cccnc1 (configuration not stated),·,1,·,-4,3*,-195,-1
Cc1ccc(C(=O)c2cn[nH]c2-c2cc(Cl)ccc2O)cc1,-51,0.97,1.5,3,1.1,-7,·
O=C(CN(C(=O)CCC(=O)Nc1ccccn1)c1ccc(F)cc1)NCc1ccc(F)cc1,·,0.93,·,7,1,0,·
c1ccc(-c2cccc(-c3ccccn3)n2)nc1,-16,1.1,1.2,-8,2.1*,-105,-113*
C#CCOCCOCCOCCNc1nc(N2CCN(C(=O)CCCCCCCCCCNC(=O)[C@H](CCCCN)n3cc(CCCC(=O)O)nn3)CC2)nc(N2CCN(C(=O)CCCCCCCCCCNC(=O)[C@@H]([C@H](C)O)n3cc(C)nn3)CC2)n1,·,1.2,·,-19,1,-5,·
COc1ccc2[nH]c(C(=O)N/N=C/c3ccc(O)cc3O)cc2c1,·,0.82,·,18,2*,-104,-9
CCN(CCn1cccn1)C(=O)CCc1nnc(C2(c3ccc(Cl)cc3)CCC2)o1,5,1,0.9,-3,1,0,·
CCOC(=O)c1cnc2cc(F)c(F)cc2c1N1CCN(C)CC1,·,0.98,·,2,1,-4,·
COC(=O)c1ccc(OC(=O)/C=C/c2ccco2)cc1,·,0.98,·,2,1.1,-12,·
CC(=O)Nc1ccc(S(=O)(=O)NCC(=O)NNC(=O)COc2ccccc2Cl)cc1,·,0.77,·,23,1.5,-50,·
CC(C)=CCc1c(O)ccc2c1OC(c1ccc(O)c(O)c1)CC2=O (configuration not stated),20,0.68,0.8,32,0.32,68*,26
COc1ccc(N2C(=O)N3[C@H](c4cccc(C)c4)[C@@H]4C(=O)N(Cc5ccccc5)C(=O)[C@@H]4[C@]3(Cc3ccccc3)C2=O)cc1,·,1.1,·,-6,1.2,-18,·
CCOC(=O)c1cccnc1SCC(=O)N(C)c1ccccc1,1,0.99,1,1,0.61,39*,-64
O=C(NNc1nc2c(F)cccc2s1)c1cc(=O)c2ccccc2o1,4,0.8,1,20,2.7*,-174,11
O=C(NNC(=O)c1n[nH]c(=O)c2ccccc12)c1ccc(Br)cc1,·,0.85,·,15,2.1*,-113,-12
Cc1ccc2ncccc2c1,·,1.1,·,-10,1.1,-9,·
Cc1cc(OCC(=O)N2CCN(c3ccccc3)CC2)c2c(C)cc(=O)oc2c1,·,0.93,·,7,0.61,39*,3
COc1ccccc1/C=C/C=N/n1c(-c2ccco2)n[nH]c1=S,·,0.83,·,17,1.1,-14,·
CN(Cc1ccccc1)C(=O)c1[nH]cnc1C(=O)Nc1nccs1,·,1,·,0,2.5*,-145,-141*
COc1ccc(CNC(=O)C/C(C)=N/NC(=O)COc2ccc(Br)cc2)cc1,4,0.96,1,4,1.2,-16,·
CCOC(=O)C1CCN(C(=O)N2CCOCC2)CC1,7,1.1,0.9,-9,2*,-100,-8
CCC(C)NC(=O)/C=C1\Sc2ccccc2NC1=O (configuration not stated),11,0.89,0.9,11,0.95,5,·
CSc1ccccc1C(=O)Nc1cccc(C(C)O)c1 (configuration not stated),2,1.1,1,-11,0.99,1,·
CCCCC(Sc1nc(N)c(NC(=O)c2ccco2)c(=O)[nH]1)C(=O)O (configuration not stated),·,0.92,·,8,1.2,-21,·

# Source: PubChem (Sanford-Burnham Center for Chemical Genomics)
